Arr AP2 block: inhibitors of beta-arrestin/AP2 binding, primary screen, biochemical, GPCR trafficking, flow cytometry; beta-arrestin 1 C-terminal peptide binding to AP2 beta2-adaptin appendage (human); FITC-arrestin peptide / GST-AP2 beads; AP2 beta2 appendage carries R879A mutation; inhibition, % at 10 µM; actives 0.31% (n = 340,000); AID 504490, 2011;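 active means inhibition above a set limit, near 3 SD of compounds lacking own fluorescence, cut at about 54% in these data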;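 further: plate controls were DMSO wells for no effect and 5 µM unlabelled arrestin peptide for full effect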
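Material – AP2 appendage R879A on GSH beads · Buffer or medium – PBS with 0.05% Tween 20 and 0.1% BSA · Probe or stimulus – fluorescein-tagged arrestin peptide at 50 nM final · Incubation – compound with beads 12 min RT, then probe 1 h RT · Detection – high-throughput flow cytometry of beads, ex 488, em 535 nm · Evaluation – percent response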
ABCB6 inh 2: ABCB6 transporter inhibitors, primary screen, K562-ABCB6 cells, flow cytometry, MLPCN library | ATP-binding cassette sub-family B member 6 (Homo sapiens), Q9NP58 | K562-ABCB6 porphyrin accumulation, 1 h; hits give low values | fluorescence ratio to DMSO, % at 10 µM | actives 0.19% (n = 360,000);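 active means fluorescence ratio to DMSO below 75%, the collection mean minus 3 SD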;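 further: signal is porphyrin accumulated inside mitochondria; 100% equals median channel fluorescence of DMSO control wells; lower ratio means ABCB6 inhibition with less porphyrin fluorescence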
Target sequence (Q9NP58 whole entry, looked up): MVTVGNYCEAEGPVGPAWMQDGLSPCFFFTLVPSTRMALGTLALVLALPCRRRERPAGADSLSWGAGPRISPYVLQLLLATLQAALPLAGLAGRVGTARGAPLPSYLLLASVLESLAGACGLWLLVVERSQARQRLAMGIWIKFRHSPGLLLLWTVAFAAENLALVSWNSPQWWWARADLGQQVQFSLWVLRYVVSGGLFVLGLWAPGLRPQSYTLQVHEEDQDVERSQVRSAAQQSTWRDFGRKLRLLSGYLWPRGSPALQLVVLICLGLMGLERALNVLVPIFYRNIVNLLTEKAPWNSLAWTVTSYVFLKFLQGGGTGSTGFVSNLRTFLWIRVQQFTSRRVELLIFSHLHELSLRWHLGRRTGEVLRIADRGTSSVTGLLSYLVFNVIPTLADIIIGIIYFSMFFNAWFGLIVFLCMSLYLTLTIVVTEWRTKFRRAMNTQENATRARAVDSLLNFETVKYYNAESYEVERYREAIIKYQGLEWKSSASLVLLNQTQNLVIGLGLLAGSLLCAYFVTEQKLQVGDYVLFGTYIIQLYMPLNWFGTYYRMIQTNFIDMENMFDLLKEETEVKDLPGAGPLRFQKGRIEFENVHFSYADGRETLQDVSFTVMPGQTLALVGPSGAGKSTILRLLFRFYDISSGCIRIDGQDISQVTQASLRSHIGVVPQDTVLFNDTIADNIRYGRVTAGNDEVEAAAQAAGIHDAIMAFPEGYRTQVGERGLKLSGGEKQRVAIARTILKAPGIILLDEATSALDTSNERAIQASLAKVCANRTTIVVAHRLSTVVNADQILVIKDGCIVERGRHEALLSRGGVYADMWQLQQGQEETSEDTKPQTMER
PG9 binder: binders of HIV-1 gp120 antibody PG9, primary screen, biochemical, TR-FRET | TR-FRET gp120-PG9 antibody binding | inhibition, % at 6.7 µM | actives 0.43% (n = 360,000) | AID 624416, 2012; in the data active means inhibition above about 8.5%
iPSC survival up: enhancers of single-cell hiPSC survival, primary screen, ATPlite luminescence; survival enhancement, % at 20 µM; 100% = ROCK inhibitor wells, 0% = DMSO; actives 0.044% (n = 360,000); AID 602274, 2012; in the data active means survival enhancement above about 18%;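 further: cells exposed to compounds for 16 hours before the ATP read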
PG9 binder conf: binders of anti-gp120 antibody PG9, confirmation, biochemical, TR-FRET | shares compounds with PG9 binder | TR-FRET PG9 antibody binding | inhibition, % at 6.7 µM | actives 90% (n = 1,500) | AID 651571, 2012; in the data active means inhibition above about 9%
PGV04 counter: binders of control antibody PGV04, counter-screen for PG9 antibody binder project, biochemical, TR-FRET, distinct HIV envelope site. shares compounds with PG9 binder. TR-FRET PGV04 antibody-gp120 binding. inhibition, % at 6.7 µM. actives 95% (n = 1,500); in the data active means inhibition above about 9.5%
Starred values were filed as active, the others as inactive; nt = no result shown. Only some compounds are listed: those with a hit (about 0.89% of all), similar ones and a draw of the others.

SMILES	Arr AP2 block	ABCB6 inh 2	PG9 binder	iPSC survival up	PG9 binder conf	PGV04 counter
Cc1ccc(OCCn2c(NC(=O)c3ccco3)nc3ccccc32)cc1	5	99	19*	0	17*	25*
COC(=O)C1=C(C)N(C)C(=NCc2cccc(C(F)(F)F)c2)NC1c1cccc(Cl)c1 (stereo not given)	nt	nt	0	nt	nt	nt
CC(C)c1ccc(N(CC(=O)NCc2ccc(F)cc2)C(=O)c2snc(C(N)=O)c2N)cc1	38	91	11*	0	18*	23*
COCc1[nH]nc2c1C(c1ccccc1)NC2=O (stereo not given)	nt	nt	0	nt	nt	nt
CCN1CCN(Cc2ccc(NC(=O)c3cccc(-c4ccc5nc(NC(=O)C6CC6)sc5n4)c3)cc2C(F)(F)F)CC1	nt	nt	-2	nt	nt	nt
CN(C)S(=O)(=O)c1ccc(N2CCCC2)c(C(=O)NCCc2ccc(F)cc2)c1	26	95	-1	0	nt	nt
O=C(CNSc1ccc([N+](=O)[O-])cc1[N+](=O)[O-])OCc1ccccc1	nt	nt	0	nt	nt	nt
COc1cc(C(=O)Nc2ccc(NC(=O)c3ccccc3)nc2)cc(OC)c1OC	-10	100	0	0	nt	nt
CC(Sc1cnc2ccccc2n1)C(=O)O (stereo not given)	-1	100	13*	-1	18*	23*
Nc1cc(Cl)ccc1C(=O)OCC(=O)NC1CCCCC1	15	98	30*	0	29*	41*
C=CCSc1nc(N)c(C#N)c(-c2ccc(C)cc2)c1C#N	14	100	0	-2	nt	nt
COc1ccc(C2NC(=O)c3sc4nc(C)c(C(C)=O)c(-c5ccc(Cl)cc5)c4c3N2)cc1 (stereo not given)	1	99	9.3*	4	22*	40*
COc1ccc2c(-c3ccccc3)cc(SCC(=O)NC3CCS(=O)(=O)C3)nc2c1 (stereo not given)	2	100	22*	2	16*	19*
C#CCNC(=O)C[C@H]1C[C@@]2(C(=O)OC)C(=C[C@H](C(C)(C)C)O[C@@H]2C)N(Cc2ccccc2)C1=O	nt	nt	1	nt	nt	nt
CCOC(=O)c1nn(-c2ccc(Cl)cc2)c2nc(CC)c(C#N)c(=O)n12	27	103	16*	-2	20*	25*
O=S1(=O)N=C(N(CCO)/N=C/c2ccncc2)c2ccccc21	-11	105	-3	0	nt	nt
CC(C)C[C@H](NS(=O)(=O)c1ccc(F)cc1F)C(=O)N1CCC[C@H]1C(=O)NCc1ccccc1	nt	nt	1	nt	nt	nt
C=CCn1c(=S)[nH]c2scc(-c3cccs3)c2c1=O	-57	93	9.3*	1	9.8*	10*
O=c1[nH]n(-c2cccc3cccnc23)c(=O)c2ccccc12	21	98	-1	2	nt	nt
CCOC(=O)c1cc2sc(C)cc2n1CC(=O)Nc1cccc(C)c1C	2	100	11*	0	11*	17*
O=C(Nc1cccc([N+](=O)[O-])c1)OCc1ccc2c(c1)OCO2	nt	nt	-1	nt	nt	nt
CC(C)(C)C(=O)Cn1c(=O)n(-c2ccc(F)cc2F)c(=O)c2sccc21	-4	93	12*	1	5	7
O=C(COC(=O)c1ccc2ccccc2c1)Nc1ncc(C(F)(F)F)cc1Cl	24	95	15*	0	18*	27*
CCc1ccc(-c2cc(C)no2)cc1S(=O)(=O)N1CCC(C)CC1	21	98	1	0	nt	nt
COc1cccc(C2C(C(=O)c3ccc(C)o3)=C(O)C(=O)N2CCN2CCOCC2)c1 (stereo not given)	0	105	9.0*	1	21*	25*
SMILES	Arr AP2 block	ABCB6 inh 2	PG9 binder	iPSC survival up	PG9 binder conf	PGV04 counter
Brc1ccc2ncc(Br)cc2c1	-1	105	12*	1	16*	23*
CCn1c(CNC(=O)C2CCCCC2)cc2ccccc21	0	97	32*	2	16*	23*
COc1ccc2c(c1)oc(=O)c1c3ccccc3[nH]c21	10	94	13*	-3	8.9*	21*
COC(=O)C1=C(C)N(Cc2ccccc2C(F)(F)F)C(=NCc2cccc(C(F)(F)F)c2)NC1c1ccc(F)cc1 (stereo not given)	nt	nt	1	nt	nt	nt
Cc1ccc(-c2cc(C(=O)O)c3cc(Br)ccc3n2)s1	12	95	23*	-1	28*	43*
CCOC(=O)C1=CCN(S(=O)(=O)c2ccc(Br)cc2)C1c1cccc(Br)c1 (stereo not given)	nt	nt	0	nt	nt	nt
O=c1[nH]c(/C=C/c2cccc3ccccc23)nc2ccccc12	7	97	33*	2	45*	46*
Cn1nc(C(=O)NC2CCC(O)CC2)c2ccccc2c1=O (stereo not given)	-9	100	-1	6	nt	nt
COc1ccc2nc(SCC(=O)NC3CCCC3)c(C)cc2c1	-17	93	34*	0	26*	33*
CN(C(=O)COC(=O)c1cc(-c2ccccc2Cl)nc2ccccc12)C1CCS(=O)(=O)C1 (stereo not given)	5	96	0	1	nt	nt
Cc1nc(N2CCC(C)CC2)c2c(C)c(C(=O)Nc3ccc(C(F)(F)F)cc3)sc2n1	19	101	42*	-2	8	11*
COC(=O)C(Cc1ccc(O)cc1)NS(=O)(=O)Cc1ccccc1 (stereo not given)	nt	nt	2	nt	nt	nt
O=C(Nc1ccc2c(c1)C(=O)N(c1ccccc1)C2=O)c1cccs1	-4	93	22*	-2	29*	40*
CC(=O)NC(CSc1cc(C)nc2ccc(Br)cc12)C(=O)O (stereo not given)	16	103	21*	1	34*	50*
C=CCN=C1NC(c2ccc(C(F)(F)F)cc2)C(C(=O)OC)=C(C)N1C (stereo not given)	nt	nt	0	nt	nt	nt
Cc1ccccc1NC(=O)CSc1nnc(-c2ccccc2)n1-c1ccccc1	10	109	37*	6	4	6
COCc1cc(C)nc(Nc2ccc(C)c(C)c2)c1C#N	-1	98	31*	0	29*	46*
COc1cn(-c2ccccc2)nc1C(=O)OCC(=O)Nc1ccc(C)c(C)c1	5	96	4	0	nt	nt
O=C(Nc1ccc([N+](=O)[O-])cc1)Nc1cnccn1	-8	98	-1	1	nt	nt
CCn1c2c(c3cc(Br)ccc31)CCC/C2=N\O	2	104	16*	0	20*	32*
CCCc1nc2c(C)cc(Br)cn2c1Cc1ccccc1OC	nt	nt	2	nt	nt	nt
COc1ccc(CN2C[C@H](COCc3ccccc3)Oc3cccc(Oc4ccc(C(C)C)cc4)c3S2(=O)=O)cc1	nt	nt	2	nt	nt	nt
